Assay results as given in ChEMBL document CHEMBL4330143, “Maximizing ER-α Degradation Maximizes Activity in a Tamoxifen-Resistant Breast Cancer Model: Identification of GDC-0927” (ACS Med Chem Lett, 2019).
Calls of active or inactive are those of the source. The calls are words filed in the database; no cut-off is given here.

How the values were obtained:
[1] = Cmax in nude mouse xenografted with tamoxifen-resistant human MCF7 cells at 100 mg/kg, po daily for 28 days measured on day 28 post last dose; format: ADME, organism-based; set-up: dose 100 mg/kg, route oral; conditions: in vivo
Method in brief: (§1)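 Tamoxifen-resistant MCF-7 xenograft mice carrying subcutaneous 0.72 mg estradiol pellets. Plasma pharmacokinetics sampled on day 28 of the study, at take-down.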

[2] = AUC (0 to 24 hrs) in nude mouse xenografted with tamoxifen-resistant human MCF7 cells at 100 mg/kg, po daily for 28 days measured on day 28 post last dose; format: ADME, organism-based; set-up: time < 24 hr, dose 100 mg/kg, route oral; conditions: in vivo; method in brief: as §1
[3] = Unbound Cmax in nude mouse xenografted with tamoxifen-resistant human MCF7 cells at 100 mg/kg, po daily for 28 days measured on day 28 post last dose; format: ADME, organism-based; conditions: in vivo, 672 h; method in brief: as §1
[4] = Unbound AUC (0 to 24 hrs) in nude mouse xenografted with tamoxifen-resistant human MCF7 cells at 100 mg/kg, po daily for 28 days measured on day 28 post last dose; format: ADME, organism-based; conditions: in vivo; method in brief: as §1
[5] = Clearance in rat at 10 mg/kg, po daily for 3 days measured on day 3 post last dose; format: ADME, organism-based; conditions: in vivo
[6] = Oral bioavailability in rat at 10 mg/kg daily for 3 days measured on day 3 post last dose; format: ADME, organism-based; conditions: in vivo
MCF7 [7] = test: Antitumor activity against tamoxifen-resistant human MCF7 cells xenografted in nude mouse at 100 mg/kg, po daily for 28 days; format: functional, organism-based
Method in brief: (§2)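 Tamoxifen-resistant MCF-7 tumours grown subcutaneously in mice, with estradiol supplied from subcutaneous 0.72 mg estradiol pellets.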

Mus musculus = test: In vivo induction of ERalpha degradation in tumor of nude mouse xenografted with tamoxifen-resistant human MCF7 cells at 100 mg/kg, po daily for 28 days measured on day 28 post last dose; format: functional, organism-based; method in brief: as §2
[8] = Unbound fraction in mouse plasma; format: ADME, cell-free
MCF7 [9] = test: Antiproliferative activity against human MCF7 cells after 5 days by CellTiter-Glo assay; conditions: MCF7, 120 h
[10] = AUC in mouse at 10 mg/kg, po; format: ADME, organism-based; conditions: in vivo
Rattus norvegicus [11] = test: In vivo agonist activity at ERalpha in CD-IGS rat assessed as increase in uterine weight at 60 mg/kg, po for 3 consecutive days measured at 24 hrs post last dose; format: functional, organism-based
Estrogen receptor = target: T1, Estrogen receptor (Homo sapiens, UniProt P03372); test: Induction of ERalpha degradation in human MCF7 cells assessed as decrease in ERalpha protein level after 4 hrs by InCell Western assay; format: cell-based
T1 sequence (P03372 whole entry): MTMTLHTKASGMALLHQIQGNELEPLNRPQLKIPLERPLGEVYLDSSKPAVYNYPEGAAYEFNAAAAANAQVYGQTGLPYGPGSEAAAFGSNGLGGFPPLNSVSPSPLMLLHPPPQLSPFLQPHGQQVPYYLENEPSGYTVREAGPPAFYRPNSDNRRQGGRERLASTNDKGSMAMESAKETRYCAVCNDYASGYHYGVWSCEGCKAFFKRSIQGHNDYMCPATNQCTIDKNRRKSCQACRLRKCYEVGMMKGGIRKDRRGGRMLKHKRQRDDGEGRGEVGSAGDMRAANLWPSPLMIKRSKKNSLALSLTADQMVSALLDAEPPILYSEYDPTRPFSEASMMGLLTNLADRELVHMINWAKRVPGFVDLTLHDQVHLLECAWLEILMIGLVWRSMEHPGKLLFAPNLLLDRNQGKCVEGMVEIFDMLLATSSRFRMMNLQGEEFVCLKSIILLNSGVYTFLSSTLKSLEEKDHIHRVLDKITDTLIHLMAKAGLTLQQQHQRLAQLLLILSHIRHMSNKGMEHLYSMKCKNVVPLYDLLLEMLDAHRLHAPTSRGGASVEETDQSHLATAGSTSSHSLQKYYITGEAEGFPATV

Rattus norvegicus [12] = test: In vivo inverse agonist activity at ERalpha in CD-IGS rat assessed as decrease in uterine weight at 10 mg/kg, po for 3 consecutive days measured at 24 hrs post last dose; format: functional, organism-based
Method in brief: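 Rat uterine wet weight assay run in agonist mode, with no ethynyl estradiol added. Oral dosing at 10 mg/kg for 3 days. Uterine weights compared with those of vehicle-treated animals.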

[13] = AUC in rat at 10 mg/kg, po daily for 3 days measured on day 3 post last dose; format: ADME, organism-based; conditions: in vivo

**Q.** With `CC1=C(c2cccc(O)c2)[C@H](c2ccc(OC[C@H](C)N3CC[C@@H](C)C3)cc2)Oc2ccc(O)cc21` as the molecule, how does the Cmax [1] read?
**A.** The Cmax was 1300 ng/mL.

**Q.** And the AUC at 24 h [2]?
**A.** The AUC at 24 h was 12000 ng·h/mL.

**Q.** What about the fCmax [3] of the same molecule?
**A.** Its fCmax is 0.021 µg/mL.

**Q.** What about the fAUC [4] of the same molecule?
**A.** Its fAUC is 190 ng·h/mL.

**Q.** And the CL/F [5]?
**A.** Its CL/F is over 60 mL/min/kg.

**Q.** And the bioavailability [6]?
**A.** The bioavailability was under 15%.

**Q.** And the Activity (MCF7 [7])?
**A.** The Activity was “inactive”.

**Q.** And the Activity (Mus musculus)?
**A.** The Activity was “Active”.

**Q.** What about the Fu [8] of the same molecule?
**A.** The Fu was 1.6%.

**Q.** For `CC1=C(c2cccc(O)c2)C(c2ccc(OCCN3CC(CF)C3)cc2)Oc2ccc(O)cc21` (centres undefined), which IC50 (MCF7 [9]) is on record?
**A.** The IC50 was 0.2 nM.

**Q.** And the AUC [10]?
**A.** Its AUC is 160 ng·h/mL.

**Q.** For `CC/C(=C(\c1ccccc1)c1ccc(OCCN(C)C)cc1)c1ccccc1`, which Activity (Rattus norvegicus [11]) is on record?
**A.** The Activity was “Active”.

**Q.** For `CC1=C(c2cccc(O)c2)C(c2ccc(OCCN3CC[C@@H](C(F)F)C3)cc2)Oc2ccc(O)cc21` (some centres undefined), which IC50 (Estrogen receptor) is on record?
**A.** Its IC50 is 0.2 nM.

**Q.** And the IC50 (MCF7 [9])?
**A.** The IC50 was 0.4 nM.

**Q.** With `CC1=C(c2ccc(F)cc2)[C@H](c2ccc(OCCN3CC(CF)C3)cc2)Oc2ccc(O)cc21` as the molecule, how does the IC50 (MCF7 [9]) read?
**A.** Its IC50 is 0.2 nM.

**Q.** What about the Cmax [1] of the same molecule?
**A.** Its Cmax is 2300 ng/mL.

**Q.** And the AUC at 24 h [2]?
**A.** Its AUC at 24 h is 21000 ng·h/mL.

**Q.** And the fCmax [3]?
**A.** The fCmax was 0.009 µg/mL.

**Q.** And the fAUC [4]?
**A.** The fAUC was 80 ng·h/mL.

**Q.** And the CL/F [5]?
**A.** Its CL/F is 36 mL/min/kg.

**Q.** And the bioavailability [6]?
**A.** The bioavailability was 42%.

**Q.** What about the Activity (MCF7 [7]) of the same molecule?
**A.** The Activity was “Active”.

**Q.** And the Activity (Mus musculus)?
**A.** Its Activity is “Active”.

**Q.** What about the Fu [8] of the same molecule?
**A.** The Fu was 0.4%.

**Q.** And the Activity (Rattus norvegicus [12])?
**A.** Its Activity is “Active”.

**Q.** What about the AUC at 72 h [13] of the same molecule?
**A.** Its AUC at 72 h is 1900 ng·h/mL.

**Q.** For `CC1=C(c2cccc(O)c2)C(c2ccc(OCCN3CCC[C@H]3CF)cc2)Oc2ccc(O)cc21` (some centres undefined), which IC50 (Estrogen receptor) is on record?
**A.** Its IC50 is 0.2 nM.

**Q.** What about the IC50 (MCF7 [9]) of the same molecule?
**A.** The IC50 was 1.4 nM.

**Q.** For `CC1=C(c2cccc(O)c2)C(c2ccc(OCCN3CC[C@@H](C#N)C3)cc2)Oc2ccc(O)cc21` (some centres undefined), which IC50 (Estrogen receptor) is on record?
**A.** The IC50 was 0.8 nM.

**Q.** And the IC50 (MCF7 [9])?
**A.** The IC50 was 3.6 nM.

**Q.** With `CC1=C(c2cccc(O)c2)C(c2ccc(OC[C@H](C)N3CC(CF)C3)cc2)Oc2ccc(O)cc21` (some centres undefined) as the molecule, how does the IC50 (Estrogen receptor) read?
**A.** Its IC50 is 0.2 nM.

**Q.** What about the IC50 (MCF7 [9]) of the same molecule?
**A.** The IC50 was 0.3 nM.

**Q.** With `COC[C@@H]1CCN(CCOc2ccc(C3Oc4ccc(O)cc4C(C)=C3c3cccc(O)c3)cc2)C1` (some centres undefined) as the molecule, how does the IC50 (Estrogen receptor) read?
**A.** The IC50 was 0.3 nM.

**Q.** What about the IC50 (MCF7 [9]) of the same molecule?
**A.** The IC50 was 0.4 nM.

**Q.** What does the source list for `CC1=C(c2cccc(O)c2)C(c2ccc(OCCN3CC[C@@H](CF)C3)cc2)Oc2ccc(O)cc21` (some centres undefined)?
**A.** IC50 (Estrogen receptor): 0.1 nM; IC50 (MCF7 [9]): 0.2 nM; AUC [10]: 40 ng·h/mL

**Q.** With `CC1=C(c2ccc(C#N)cc2)C(c2ccc(OCCN3CC(CF)C3)cc2)Oc2ccc(O)cc21` (centres undefined) as the molecule, how does the IC50 (Estrogen receptor) read?
**A.** Its IC50 is 0.2 nM.

**Q.** What about the IC50 (MCF7 [9]) of the same molecule?
**A.** Its IC50 is 0.3 nM.
